“And” between values parts separate entries of the source, which are not always exact repeats. Equal entries are not always repeated.
Assays:
Rattus norvegicus [1] = test: (§1) Biodistribution in Rat liver after 30 minutes of iv administration; per g of tissue; assay type: ADME, organism-based; settings: in vivo, 0.5 h
Outline: (§2)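 125I-labeled compound solubilized in normal saline with Tween-20 and given iv to rats, about 5-30 μCi (9-83 μg) per animal. Three to five rats per time point. Rats killed by exsanguination under ether anesthesia at 5 min, 30 min or 24 h. Organs minced, blotted free of blood and counted for radioiodine. Lines with "per g" are % administered dose per gram ± SEM.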

Rattus norvegicus [2] = test: Biodistribution in Rat lung after 24 hours of iv administration; per g of tissue; assay type: ADME, organism-based; settings: in vivo; outline: as §2
Rattus norvegicus [3] = test: Biodistribution in Rat lung after 30 minutes of iv administration; per g of tissue; assay type: ADME, organism-based; settings: in vivo, 0.5 h; outline: as §2
Rattus norvegicus [4] = test: Biodistribution in Rat lung after 5 minutes of iv administration; per g of tissue; assay type: ADME, organism-based; settings: in vivo; outline: as §2
Rattus norvegicus [5] = test: Biodistribution in Rat blood after 24 hours of iv administration; per g of tissue; assay type: ADME, organism-based; settings: in vivo; outline: as §2
Rattus norvegicus [6] = test: Biodistribution in Rat blood after 5 minutes of iv administration; per g of tissue; assay type: ADME, organism-based; settings: in vivo; outline: as §2
Rattus norvegicus [7] = test: Biodistribution in Rat heart after 24 hours of iv administration; per g of tissue; assay type: ADME, organism-based; settings: in vivo; outline: as §2
Rattus norvegicus [8] = test: Biodistribution in Rat heart after 30 minutes of iv administration; per g of tissue; assay type: ADME, organism-based; settings: in vivo, 0.5 h; outline: as §2
Rattus norvegicus [9] = test: Biodistribution in Rat heart after 5 minutes of iv administration; per g of tissue; assay type: ADME, organism-based; settings: in vivo; outline: as §2
Rattus norvegicus [10] = test: Biodistribution in Rat liver after 24 hours of iv administration; per g of tissue; assay type: ADME, organism-based; settings: in vivo; outline: as §2
Rattus norvegicus [11] = test: as §1; assay type: ADME, organism-based; settings: in vivo, 0.5 h; outline: as §2; remark: listed apart in the source
Rattus norvegicus [12] = test: Compound was evaluated for the lipid soluble radioactivity extracted from rat plasma at 24 hr after intravenous administration.; assay type: functional
Outline: (§3)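 Liver and plasma taken 0.5 or 24 h after iv dosing of 125I-labeled compound in rats (n = 3-5). Extracted by a modified Folch procedure; value is % lipid (CHCl3/MeOH)-extractable radioactivity ± SEM. Extracts run on TLC in hexane/ethyl acetate 5:2 against unlabeled standard, then 1-cm strips counted to give % parent compound.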

Rattus norvegicus [13] = test: Compound was evaluated for the lipid soluble radioactivity extracted from rat liver at 0.5 hr after intravenous administration.; assay type: functional; outline: as §3
Rattus norvegicus [14] = test: Compound was evaluated for the lipid soluble radioactivity extracted from rat liver at 24 hr after intravenous administration.; assay type: functional; outline: as §3
Rattus norvegicus [15] = test: Compound was evaluated for the lipid soluble radioactivity extracted from rat plasma at 0.5 hr after intravenous administration.; assay type: functional; outline: as §3
Rattus norvegicus [16] = test: Liver radioactivity after iv administration of compound (24 h) in rats; assay type: functional, organism-based
Outline: (§4)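 Rats (3-5 per time point) dosed iv with about 5-30 μCi (9-83 μg) of 125I-labeled compound in saline containing Tween-20. Killed by exsanguination under ether at 5 min, 30 min or 24 h. Liver removed, minced, blotted and counted. Values are % administered dose per organ, based on each animal's actual liver weight, ± SEM.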

Rattus norvegicus [17] = test: Liver radioactivity after iv administration of compound (30 min) in rats; assay type: functional, organism-based; outline: as §4
Rattus norvegicus [18] = test: Liver radioactivity after iv administration of compound (5 min) in rats; assay type: functional, organism-based; outline: as §4
Rattus norvegicus [19] = test: Compound (125I labeled) was evaluated for the total radioactivity in albumin 5 min after intravenous administration.; assay type: functional; set-up: concentration or dose not given beside the values
Outline: (§5)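 Rat plasma taken 5 or 30 min after iv dosing of 125I-labeled compound (saline/Tween-20) and run on polyacrylamide gel electrophoresis. Gels sectioned and each section gamma-counted. Radioactivity in each band (stacking gel, lipoproteins, albumin, below-albumin) is given as % of total radioactivity applied to the gel.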

Rattus norvegicus [20] = test: Evaluated for the total radioactivity in below albumin at 30 min after intravenous administration.; assay type: functional; outline: as §5
Rattus norvegicus [21] = test: Compound (125I labeled) was evaluated for the total radioactivity in high-density lipoprotein 5 min after intravenous administration.; assay type: functional; outline: as §5
Rattus norvegicus [22] = test: Compound (125I labeled) was evaluated for the total radioactivity in high-density lipoprotein, at 30 min after intravenous administration.; assay type: functional; outline: as §5
Rattus norvegicus [23] = test: Compound (125I labeled) was evaluated for the total radioactivity in low-density lipoprotein 5 min after intravenous administration.; assay type: functional; set-up: concentration or dose not given beside the values; outline: as §5
Rattus norvegicus [24] = test: Compound (125I labeled) was evaluated for the total radioactivity in low-density lipoprotein, at 30 min after intravenous administration.; assay type: functional; outline: as §5
Rattus norvegicus [25] = test: Compound (125I labeled) was evaluated for the total radioactivity in stacking gel 5 min after intravenous administration.; assay type: functional; outline: as §5
Rattus norvegicus [26] = test: Compound (125I labeled) was evaluated for the total radioactivity in stacking gel at 30 min after intravenous administration.; assay type: functional; outline: as §5
Rattus norvegicus [27] = test: Biodistribution in Rat liver after 5 minutes of iv administration; per g of tissue; assay type: ADME, organism-based; settings: in vivo; outline: as §2
Rattus norvegicus [28] = test: Biodistribution in Rat blood after 30 minutes of iv administration; per g of tissue; assay type: ADME, organism-based; settings: in vivo, 0.5 h; outline: as §2
Rattus norvegicus [29] = test: Compound (125I labeled) was evaluated for the total radioactivity in albumin at 30 min after intravenous administration.; assay type: functional; set-up: concentration or dose not given beside the values; outline: as §5
Rattus norvegicus [30] = test: Biodistribution in Rat lung after 30 minutes of iv administration; assay type: ADME, organism-based; settings: in vivo, 0.5 h; outline: as §2
Rattus norvegicus [31] = test: Biodistribution in Rat liver after 5 minutes of iv administration; assay type: ADME, organism-based; settings: in vivo; outline: as §2
Rattus norvegicus [32] = test: Biodistribution in Rat lung after 24 hours of iv administration; assay type: ADME, organism-based; settings: in vivo; outline: as §2
Rattus norvegicus [33] = test: Biodistribution in Rat lung after 5 minutes of iv administration; assay type: ADME, organism-based; settings: in vivo; outline: as §2
Rattus norvegicus [34] = test: Biodistribution in Rat blood after 24 hours of iv administration; assay type: ADME, organism-based; settings: in vivo; outline: as §2
Rattus norvegicus [35] = test: Biodistribution in Rat blood after 30 minutes of iv administration; assay type: ADME, organism-based; settings: in vivo, 0.5 h; outline: as §2
Rattus norvegicus [36] = test: Biodistribution in Rat blood after 5 minutes of iv administration; assay type: ADME, organism-based; settings: in vivo; outline: as §2
Rattus norvegicus [37] = test: Biodistribution in Rat heart after 24 hours of iv administration; assay type: ADME, organism-based; settings: in vivo; outline: as §2
Rattus norvegicus [38] = test: Biodistribution in Rat heart after 30 minutes of iv administration; assay type: ADME, organism-based; settings: in vivo, 0.5 h; outline: as §2
Rattus norvegicus [39] = test: Biodistribution in Rat heart after 5 minutes of iv administration; assay type: ADME, organism-based; settings: in vivo; outline: as §2
Rattus norvegicus [40] = test: Biodistribution in Rat liver after 24 hours of iv administration; assay type: ADME, organism-based; settings: in vivo; outline: as §2
Rattus norvegicus [41] = test: (§6) Biodistribution in Rat liver after 30 minutes of iv administration; assay type: ADME, organism-based; settings: in vivo, 0.5 h; outline: as §2
Rattus norvegicus [42] = test: as §6; assay type: ADME, organism-based; settings: in vivo, 0.5 h; outline: as §2; remark: listed apart in the source
Rattus norvegicus [43] = test: Compound (125I labeled)was evaluated for the total radioactivity in stacking gel 5 min after intravenous administration.; assay type: functional; outline: as §5
Rattus norvegicus [44] = test: Compound (125I labeled)was evaluated for the total radioactivity in low-density lipoprotein 5 min after intravenous administration.; assay type: functional; outline: as §5

Compound | Biodistribution (Rattus norvegicus [1]) [%] | Biodistribution (Rattus norvegicus [2]) [%] | Extracted (Rattus norvegicus [12]) [%] | Parent compound (Rattus norvegicus [12]) [%] | Extracted (Rattus norvegicus [13]) [%] | Parent compound (Rattus norvegicus [13]) [%] | Extracted (Rattus norvegicus [14]) [%] | Parent compound (Rattus norvegicus [14]) [%] | Extracted (Rattus norvegicus [15]) [%] | Parent compound (Rattus norvegicus [15]) [%] | Radioactivity (Rattus norvegicus [16]) | Radioactivity (Rattus norvegicus [17]) | Radioactivity (Rattus norvegicus [18]) | Total radioactivity (Rattus norvegicus [19]) [%] | Total radioactivity (Rattus norvegicus [20]) | Total radioactivity (Rattus norvegicus [21]) [%] | Total radioactivity (Rattus norvegicus [22]) [%] | Total radioactivity (Rattus norvegicus [24]) [%] | Total radioactivity (Rattus norvegicus [26]) [%] | Total radioactivity (Rattus norvegicus [29]) [%] | other results
CCCCCCCCCCCCCCCC(=O)OC(COC(=O)C(CC)Cc1c(I)cc(I)c(N)c1I)COC(=O)C(CC)Cc1c(I)cc(I)c(N)c1I (centres undefined) | 4.54 | 0.33 | 82.1 | 77.4 | 88.4 | 86 | 93.9 | 91.7 | 86 | 82.6 | 52.1 | 30.2 | 18.4 | 3.2 | 0.1% and 0.3% | 55.1 | 59.7 | 29.7 | 6.8 | 3.4 | Biodistribution (Rattus norvegicus [3]): 1.1%; Biodistribution (Rattus norvegicus [4]): 1.49%; Biodistribution (Rattus norvegicus [5]): 0.54%; Biodistribution (Rattus norvegicus [6]): 7.44%; Biodistribution (Rattus norvegicus [7]): 0.21%; Biodistribution (Rattus norvegicus [8]): 0.66%; Biodistribution (Rattus norvegicus [9]): 0.87%; Biodistribution (Rattus norvegicus [10]): 0.26% and 0.33%; Biodistribution (Rattus norvegicus [11]): 4.54%; Total radioactivity (Rattus norvegicus [23]): 35.4%; Total radioactivity (Rattus norvegicus [25]): 6.2%; Biodistribution (Rattus norvegicus [27]): 0.84% and 2.9%; Biodistribution (Rattus norvegicus [28]): 5.17%
CCC(Cc1c(I)cc(I)c(N)c1I)C(=O)OCC(COC(=O)C(CC)Cc1c(I)cc(I)c(N)c1I)OC(=O)C(CC)Cc1c(I)cc(I)c(N)c1I (centres undefined) | – | – | 83.4 | 75.1 | 89 | 92.9 | 91.7 | 92.3 | 90.5 | 89.1 | 66.8 | 26 | 22.4 | 2.9 | 0.3% and 1.9% | 48.2 | 55.8 | 27 | 9.9 | 5.3 | Biodistribution (Rattus norvegicus [30]): 0.67%; Biodistribution (Rattus norvegicus [31]): 0.87% and 3.57%; Biodistribution (Rattus norvegicus [32]): 0.58%; Biodistribution (Rattus norvegicus [33]): 1.49%; Biodistribution (Rattus norvegicus [34]): 0.14%; Biodistribution (Rattus norvegicus [35]): 3.31%; Biodistribution (Rattus norvegicus [36]): 6.95%; Biodistribution (Rattus norvegicus [37]): 0.1%; Biodistribution (Rattus norvegicus [38]): 0.39%; Biodistribution (Rattus norvegicus [39]): 0.97%; Biodistribution (Rattus norvegicus [40]): 0.18% and 9.19%; Biodistribution (Rattus norvegicus [41]): 2.79%; Biodistribution (Rattus norvegicus [42]): 2.79%; Total radioactivity (Rattus norvegicus [23]): 33.4%; Total radioactivity (Rattus norvegicus [43]): 15.2%
CCCCCCCCCCCCCCCC(=O)OC(COC(=O)Cc1c(I)cc(I)c(N)c1I)COC(=O)Cc1c(I)cc(I)c(N)c1I | 7.62 | 0.13 | 67 | 60.8 | 90.5 | 89.5 | 80.1 | 68.8 | 82.7 | 82.8 | 10.3 | 57.2 | 38.8 | 4.5 | 3.2% and 2.4% | 34.7 | 42 | 35.1 | 16.6 | 3.9 | Biodistribution (Rattus norvegicus [3]): 0.73%; Biodistribution (Rattus norvegicus [4]): 1.13%; Biodistribution (Rattus norvegicus [5]): 0.12%; Biodistribution (Rattus norvegicus [6]): 4.75%; Biodistribution (Rattus norvegicus [7]): 0.05%; Biodistribution (Rattus norvegicus [8]): 0.32%; Biodistribution (Rattus norvegicus [9]): 0.64%; Biodistribution (Rattus norvegicus [10]): 0.11% and 1.39%; Biodistribution (Rattus norvegicus [11]): 7.62%; Total radioactivity (Rattus norvegicus [25]): 18.7%; Total radioactivity (Rattus norvegicus [44]): 39%; Biodistribution (Rattus norvegicus [27]): 0.54% and 5.53%; Biodistribution (Rattus norvegicus [28]): 2.62%

From ChEMBL document CHEMBL1123382, “Potential tumor- or organ-imaging agents. 27. Polyiodinated 1,3-disubstituted and 1,2,3-trisubstituted triacylglycerols” (J Med Chem, 1986)
